From ChEMBL document CHEMBL3046214, “Friedelane triterpenes from Celastrus vulcanicola as photosynthetic inhibitors” (J Agric Food Chem, 2010)

Experiments:
[1] = tested on: Spinacia oleracea; experiment: Inhibition of photophosphorylation in Spinacia oleracea (spinach) leaves chloroplasts by titrimetry; type: functional; conditions: read-out: I50
Procedure, shortened: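 Intact spinach chloroplasts (20 μg Chl/mL) were osmotically broken in 3 mL of weakly buffered medium: 100 mM sorbitol, 10 mM KCl, 5 mM MgCl2, 0.5 mM KCN, 1 mM tricine-KOH pH 8.0, 50 μM MV and 1 mM ADP. ATP synthesis was taken from the medium alkalization rate in the linear part of illumination, calibrated by HCl back-titration, as μmol ATP (mg Chl)-1 h-1. I50 was obtained from concentration-activity plots; three replicates.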

[2] = tested on: Spinacia oleracea; experiment: Increase in Magnesium-transporting ATPase activity in Spinacia oleracea (spinach) leaves chloroplasts thylakoids at 3 mM
Procedure, shortened: (§1)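 Spinach chloroplasts were isolated in 350 mM sorbitol, 5 mM ascorbate, 20 mM MES pH 6.5, centrifuged at 3000g for 60 s, washed, and resuspended in 35 mM HEPES pH 7.6. Light-triggered Mg2+-ATPase activity of thylakoid membranes was measured as released inorganic phosphate. Ammonium chloride served as positive control.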

[3] = tested on: Spinacia oleracea; experiment: Increase in Magnesium-transporting ATPase activity in Spinacia oleracea (spinach) leaves chloroplasts thylakoids at 2 mM; procedure, shortened: as §1
[4] = tested on: Spinacia oleracea; experiment: Increase in Magnesium-transporting ATPase activity in Spinacia oleracea (spinach) leaves chloroplasts thylakoids at 1 mM; procedure, shortened: as §1

| IC50 [1] [µM] | Activity [2] [%] | Activity [3] [%] | Activity [4] [%] | SMILES |
| --- | --- | --- | --- | --- |
| 269 | – | – | – | C[C@H]1C(=O)CC[C@@H]2[C@]1(C)CC[C@H]1[C@@]2(C)CC[C@@]2(C)[C@@H]3C[C@](C)(C(=O)O)CC[C@]3(C)CC[C@]12C [MAYTENOIC ACID] |
| 182 | – | – | – | C[C@H]1C(=O)CC[C@@H]2[C@]1(C)CC[C@H]1[C@@]2(C)CC[C@@]2(C)[C@@H]3CC(C)(C)CC[C@]3(C)CC[C@]12C [FRIEDELINE] |
| – | 234 | 252 | 128 | Cl.N |
